Published values pooled from the literature.
Lines come from different studies, so protocols differ.
Target: Proto-oncogene tyrosine-protein kinase Src (SRC, Homo sapiens, UniProt P12931)

C[C@@H](c1cccc(C#N)c1)n1cc(Cl)cc(C(N)=O)c1=N — remaining binding (cell-free assay, competition with immobilised ligand; 1 µM): 99%
COC(=O)Nc1nc2ccc(C(=O)c3ccccc3)cc2[nH]1 — remaining binding (cell-free assay, competition with immobilised ligand; 10 µM): 34%
CCC(=N\O)/C(C)=C/c1ccc(F)cc1 — remaining binding (cell-free assay, competition with immobilised ligand; 1 µM): 91%
CNC(=O)[C@@H]1CC[C@@H](n2c(-c3ccc4cnccc4c3)nc3ccc(C(=O)NCc4cccc(C(N)=O)c4)cc32)C1 — remaining binding (binding, competition with immobilised ligand; 1 µM): 100%
Cc1c(NC(=O)c2cc(C(N)=O)nc3cc(F)ccc23)c(C(F)(F)F)nn1Cc1ccc(C#N)cc1 — remaining binding (cell-free assay, competition with immobilised ligand; 1 µM): 81%
Cc1cnn2ncc(-c3ccnc(N(C)C)n3)c2c1 — remaining binding (binding; 1 µM): 100%
CN(C(=O)c1ccccc1)c1cc(N(C)c2ccc3c(c2)CCc2ccc(C(=O)NCCN4CCOCC4)cc2C3=O)ccc1F — remaining binding (cell-free assay, competition with immobilised ligand; 1 µM): 98%
CN(C)c1ncc(F)c(-c2cnn3ncccc23)n1 — remaining binding (binding; 1 µM): 79%
CN([C@@H]1CCc2c(CC(=O)O)c3cc(S(C)(=O)=O)ccc3n2C1)S(=O)(=O)c1ccc(F)cc1 — remaining binding (cell-free assay, competition with immobilised ligand; 1 µM): 96%
O=C(c1ccc(Nc2ncc(Cl)c(-c3cc4ccccc4s3)n2)cc1)N1CCC(N2CCCC2)CC1 — remaining binding (binding, competition with immobilised ligand; 1 µM): 62%
COc1ccnn2ncc(-c3ccnc(N(C)C)n3)c12 — remaining binding (binding; 1 µM): 100%
O=C(NCC1CCOCC1)c1n[nH]cc1NC(=O)c1c(F)cccc1F — remaining binding (binding, competition with immobilised ligand; 1 µM): 86%
COc1ccc2c(O[C@@H]3C[C@H]4C(=O)N[C@]5(C(=O)O)CC5/C=C\CCCCC[C@H](NC(=O)OC5CCCC5)C(=O)N4C3)cc(-c3csc(NC(=O)C(C)C)n3)nc2c1C (stereo partly shown) — remaining binding (cell-free assay, competition with immobilised ligand; 1 µM): 100%
CN(CCCC(F)(F)F)c1nccc(-c2cnn3ncccc23)n1 — remaining binding (binding; 1 µM): 100%
C[C@@H](c1ccc(-n2cnc3c(N)ncnc32)cc1)N1CCc2nn(C)c(Cc3ccccc3)c2C1=O — remaining binding (binding, competition with immobilised ligand; 0.1 µM): 98%
FC(F)(F)Oc1cccc(-c2cnc3ccc(-c4ccncc4)nn23)c1 — remaining binding (binding, competition with immobilised ligand; 5 µM): 56%
O=C(c1ccc(Nc2nccc(-c3cc4ccccc4s3)n2)cc1)N1CCC(N2CCCC2)CC1 — remaining binding (binding, competition with immobilised ligand; 1 µM): 63%
CN(C)c1nccc(-c2cnc3ncccn23)n1 — remaining binding (binding; 1 µM): 89%
O=C(NCCCN1CCOCC1)c1ccc(Nc2nccc(-c3cc4ccccc4s3)n2)cc1 — remaining binding (binding, competition with immobilised ligand; 1 µM): 100%
Nc1ncc2c(n1)-c1c([nH]c3ccc(C#CC4CC4)cc13)CCCC2 — remaining binding (binding, competition with immobilised ligand; 1 µM): 100%
COc1cnc(Nc2cccc(S(N)(=O)=O)c2)nc1N1CCN(c2ccccc2)C(=O)C1 — remaining binding (binding, competition with immobilised ligand; 1 µM): 100%
C[C@@H]1CCN(c2nccc(-c3cnn4ncccc34)n2)C1 — remaining binding (binding; 1 µM): 92%
CCOC(=O)c1cc2cc(-c3cc(C(=O)NCc4ccc(C(=O)O)cc4)nn3C)ccc2[nH]1 — remaining binding (cell-free assay, competition with immobilised ligand; 0.1 µM): 93%
N[C@@H]1CCN(c2nccc(-c3cnn4ncccc34)n2)C1 — remaining binding (binding; 1 µM): 100%
Nc1c(C(=O)NCc2ccc(C(=O)NCCCC3CCCCC3)cc2)cnn1-c1ccccc1 — remaining binding (cell-free assay, competition with immobilised ligand; 0.1 µM): 100%
